Compounds with a hit are over-represented: about 3.6% of the library has one in this group of screens.
MITF act – increases MITF-driven TRPM1 promoter luciferase signal. SK-MEL-5 TRPM1-promoter luciferase, 24 h; % of positive control, neutral wells = 0. activation, % at 12.5 µM. 300,000 tested, 0.75% active;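 active means mean activation of at least 80% with every replicate also reaching 80%; inconclusive means mean reaches 80% but some replicate falls short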
SR-BI DiI-HDL act – activators of SR-BI mediated HDL lipid uptake | 320,000 tested, 0.096% active | CHO ldlA[mSR-BI] cells, DiI-HDL uptake fluorescence, 3 h; 100 = double the neutral-control signal | activation, % at 12.5 µM | AID 504775;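 active means mean replicate activation of at least 60% and every replicate at or above 60%; inconclusive means mean or all-replicate condition met, but not both; inactive means mean below 60% and not all replicates reaching 60%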
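system = CHO ldlA[mSR-BI] cells, LDL receptor-null, SR-BI overexpressing | medium = Ham's F12 with 0.5% BSA, HEPES 25 mM, pH 7.4 | probe or stimulus = DiI-HDL 10 µg/mL | compound dosing = single-point compound dose | incubation = compound exposure 3 h, 37 °C | technique = DiI fluorescence, bottom read | read-out = cell-associated DiI fluorescence as measure of HDL uptake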
Wnt act – activators of Wnt/beta-catenin signaling | activation, % at 9.35 µM | 300,000 tested, 1.2% active | Wnt/beta-catenin reporter cell assay, activator, plate reader; in the data active means activation above about 30%, passing the limit was not always enough; inconclusive means no clear call, values can overlap the other calls
SR-BI DiI inh – blocks mouse SR-BI lipid uptake from DiI-HDL | ldlA[mSR-BI] CHO cells, DiI-HDL uptake fluorescence, 3 h | inhibition, % at 12.5 µM | 320,000 tested, 0.96% active;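 active means mean replicate inhibition of at least 70% and a set share of replicates each scoring 70 or more; inconclusive means meets just one of the two criteria; inactive means fails both criteria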
Target sequence (Q61009 whole entry, looked up): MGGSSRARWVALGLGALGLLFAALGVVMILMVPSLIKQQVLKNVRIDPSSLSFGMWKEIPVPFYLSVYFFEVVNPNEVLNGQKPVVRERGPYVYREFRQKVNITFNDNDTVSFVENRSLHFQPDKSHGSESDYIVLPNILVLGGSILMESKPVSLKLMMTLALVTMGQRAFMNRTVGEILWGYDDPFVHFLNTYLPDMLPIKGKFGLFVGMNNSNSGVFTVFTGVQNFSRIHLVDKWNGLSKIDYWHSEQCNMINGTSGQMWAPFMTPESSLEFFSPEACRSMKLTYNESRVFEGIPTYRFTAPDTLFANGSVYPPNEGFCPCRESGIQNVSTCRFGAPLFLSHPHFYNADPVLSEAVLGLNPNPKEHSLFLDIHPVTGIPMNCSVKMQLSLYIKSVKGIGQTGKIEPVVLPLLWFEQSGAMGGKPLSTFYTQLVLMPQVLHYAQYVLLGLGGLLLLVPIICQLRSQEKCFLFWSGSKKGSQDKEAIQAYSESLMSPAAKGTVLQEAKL
HSF-1 act – increases HSF-1 driven luciferase reporter signal. activation, % at 9 µM. NIH3T3-HGL HSF-1 luciferase reporter, MG132, 8 h; 100% = twice DMSO control signal. 300,000 tested, 1.7% active;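 active means mean replicate activation of at least 50% with a set share of replicates each reaching 50%; inconclusive means only one of those two conditions met; inactive means mean below 50% and too few replicates reaching it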
Hits are given with their value; 0 = inactive; ? = inconclusive; - = no result shown; ! = not confirmed by another sample.

SMILES	MITF act	SR-BI DiI-HDL act	Wnt act	SR-BI DiI inh	HSF-1 act
Cc1ccccc1C(=O)NC(=S)Nc1sc2c(c1C#N)CCC(C)C2 (stereo not given)	0	0	0	0	0
O=C(Cn1c(=O)oc2cc(S(=O)(=O)N3CCCCC3)ccc21)N1CCc2ccccc21	0	0	0	0	0
COc1cc(/C=C/C(=O)c2ccccc2O)cc(OC)c1OC	-	0	0	0	0
O=c1c(N=Nc2ccc(O)cc2)c(-c2ccccc2)[nH]n1-c1ccc([N+](=O)[O-])cc1	0	0	0	107	0
CN1CCN(S(=O)(=O)c2ccc(NC(=S)NC(=O)C(C)(C)C)cc2)CC1	0	0	0	0	-
Oc1ccc(N=Nc2ccccc2)cc1	91.0	0	34.4	0	0
CC1OC(C2CCCCC2)Cc2[nH]c(=S)[nH]c(=O)c21 (stereo not given)	-	-	0	-	-
C#CCNC(=O)C[C@@H]1C[C@@]2(C(=O)OCC)CCCC=C2N(CCC2=CCCCC2)C1=O	-	-	0	-	-
CCOC(=O)c1cnn(-c2ccccc2)c1NC(=O)c1ccccc1C	0	0	39	0	0
C=CCNC(=S)N/N=C/c1ccc(-c2cccc([N+](=O)[O-])c2)o1	0	0	-	0	0
Cc1ccc(/C=N/c2sc3c(c2C#N)CCC3)s1	92	0	0	0	0
Cc1nnsc1C(=O)NNC(=O)c1ccc(C(F)(F)F)cc1	0	0	0	0	0
CCCCC1Cc2[nH]c(=S)[nH]c(=O)c2C(c2ccc(F)cc2)O1 (stereo not given)	-	-	0	-	-
CC(C)(C)c1cc(C(=O)NNC(=O)c2ccc(C(F)(F)F)cc2)no1	0	0	49	0	0
COc1cc(/C=N/NC(=S)Nc2cccc(S(=O)(=O)N(C)C)c2)ccc1O	0	0	0	71	0
O=C1C(Cl)=C(N2CCN(c3ccccc3[N+](=O)[O-])CC2)C(=O)c2ccccc21	0	0	0	0	124
CC1CCc2sc(C(=O)Nc3ccc(N4CCOCC4)cc3)cc2C1 (stereo not given)	0	0	0	0	0
Fc1ccc(/C=N/NC(=S)Nc2ccc(Cl)cc2)cc1F	0	0	0	0	56
COCc1nc(-c2ccc(-c3ccccc3)nc2OC)no1	-	0	49	0	0
Oc1ccc(-c2nc3cnccn3c2Nc2ccc3c(c2)OCCO3)cc1	-	0	0	0	64
COc1ccc(-c2nc(-c3ccccc3)c(-c3cccs3)[nH]2)cc1OC	0	0	0	0	51.5
Cc1cccc(C)c1NC(=O)C1(C)CN(S(C)(=O)=O)CC(=O)N1Cc1ccc2c(c1)OCO2 (stereo not given)	-	-	0	-	-
C=COc1ccc(N2C(=O)c3ccccc3OC2C)cc1 (stereo not given)	-	0	0	0	0
O=C(NC(=S)Nc1nc2ccc(F)cc2s1)c1ccco1	0	0	0	0	89
COCCCNC(=O)C[C@H]1C[C@@]2(C(=O)OC)C(=C[C@H](C3CCCC3)O[C@@H]2C)N(Cc2ccccc2)C1=O	-	-	0	-	-
SMILES	MITF act	SR-BI DiI-HDL act	Wnt act	SR-BI DiI inh	HSF-1 act
O=c1oc(/C=C/c2ccccc2)nc2sc3c(c12)CCC3	105	0	0	0	0
Cc1ccccc1-c1nc2sc3c(c2c(=O)o1)CCC3	0	0	0	0	0
C=CCNc1ncnc2c1ncn2[C@H]1CN(CCc2ccccc2)C[C@@H](CO)O1	-	-	0	-	-
COc1ccc(-c2csc(N(C)C(=O)c3cccs3)n2)cc1	97	-	38	-	0
O=S(=O)(NCc1ccc(Cl)c(Cl)c1)c1cc(Cl)ccc1N1CC[C@@H](O)C1	-	-	0	-	-
CCOC(=O)c1sc(Nc2ccccc2Cl)nc1C	0	-	39	-	0
CCOC(=O)N/N=C/c1ccc(OCCSc2ccc(Cl)cc2)c(OCC)c1	0	0	0	74	0
Cc1ccc([N+](=O)[O-])cc1N=Nc1c(-c2ccc([N+](=O)[O-])cc2)[nH]n(C(N)=S)c1=O	0	0	-	80	56
Cc1ccc(S(=O)(=O)N2C[C@H]3C(=O)C[C@@H](c4ccc(Cl)cc4)N(S(=O)(=O)c4ccccc4C)[C@H]3C[C@H]2c2ccccc2)cc1	-	-	0	-	-
O=[N+]([O-])c1ccccc1NCCOc1ccccc1	0	0	67	0	?
COC(=O)COc1cc(Br)c(/C=C2/SC(=O)N(CC(=O)N3CCCC3)C2=O)cc1OC	0	0	0	82	0
Oc1ccc(-c2nccc(-c3ccc(F)cc3)n2)cc1	92	0	0	0	0
CCOC(=S)SCC(=O)Nc1nccs1	0	0	0	0	114.8
O=C(N/N=C/c1ccccn1)c1ccc(NC(=O)c2cccc([N+](=O)[O-])c2)cc1	0	0	0	82	0
C(=N\Nc1ccccn1)/c1c[nH]c2ccccc12	-	0	0	0	251
CCN(CC(=O)NCc1cccs1)C(=O)c1ccc(N(C)S(=O)(=O)c2ccc(C)cc2)cc1	0	0	0	0	-
Cc1ccc2nc(-c3ccc(Cl)cc3)c(Cc3ccccn3)n2c1	-	-	0	-	-
O=C(Cc1ccccc1F)Nc1cc(S(=O)(=O)N2CCCCC2)ccc1N1CCOCC1	-	-	0	-	-
Cc1cccc(-n2c(O)c(C=NCc3ccccn3)c3ccccc3c2=O)c1	0	0	0	0	0
O=C(/C=C/[C@H]1O[C@@H](n2ccc(=O)[nH]c2=O)[C@H](O)[C@@H]1O)NCC1CCCO1 (stereo not given in full)	-	-	0	-	-
COc1ccc(C(=O)Nc2nc3ccc(OC)cc3s2)cc1	-	0	0	0	0
COc1ccc2c(c1OC)C(=O)N(c1nccs1)C2	0	0	0	0	0
Cc1ccc(Sc2ncccc2N)cc1	-	-	0	-	0
COc1cc(/C=C/C(=O)OCC(=O)Nc2ccc3[nH]c(=O)[nH]c3c2)ccc1OC(F)F	-	-	0	-	-
NNC(=O)C(Cc1ccc(O)cc1)N1Cc2ccccc2C1=O (stereo not given)	0	0	0	0	0
SMILES	MITF act	SR-BI DiI-HDL act	Wnt act	SR-BI DiI inh	HSF-1 act
CC1CCN(Cc2c(C(=O)N/N=C/c3cc(Br)ccc3O)nnn2-c2nonc2N)CC1	0	0	0	102.7	0
COc1ccccc1N1CCN(/N=C/C(Cl)=C/c2ccccc2)CC1	-	0	45	0	55
CC1C(=O)C(C)C(c2cc(Cl)ccc2O)NC1c1cc(Cl)ccc1O (stereo not given)	0	0	0	86	0
CN(C)C(=O)c1ccc(NC(=O)c2cccc(-n3cnnn3)c2)cc1	-	-	0	-	-
O=C(CSc1ccccc1)Nc1ccc2c(c1)OCO2	89	0	0	0	0
O=C(N/N=C/c1cccc(NC(=O)c2ccc(Cl)cc2)c1)c1ccc(O)cc1	0	-	0	-	0
Cc1ccc2ccccc2c1C(O)c1ncc(-c2ccc(F)cc2)[nH]1 (stereo not given)	-	-	0	-	-
CCC1CN(C(=O)N2CCC(C(=O)NCCc3ccccc3OC)CC2)c2ccccc2O1 (stereo not given)	0	0	0	?	0
C=CCNc1sc(C(=O)c2ccccc2)c(N)c1-c1nc2ccccc2s1	-	0	-	90.9	0
COc1ccc(NC(=O)c2cc(C3CCCCN3C(=O)c3cccs3)on2)c(C)c1 (stereo not given)	-	-	0	-	-
Oc1oc(-c2ccccc2)nc1C=NCc1ccccc1	103	0	0	0	0
O=c1cc2c(c(-c3ccccc3)n1Cc1ccccc1)[C@@H](CCO)NC2	0	0	0	0	-
COc1ccc(NC(=O)C(=O)c2cn(CC(=O)N3CCCC3)c3ccccc23)c(OC)c1	0	0	0	72	0
CCOc1nc(C)nc(NC(=O)NS(=O)(=O)c2ccccc2Cl)n1	-	61.2	-	0	0

Bioassay records (PubChem BioAssay)
